Measurements reported in ChEMBL document CHEMBL4184225, “Discovery of selective 2,4-diaminoquinazoline toll-like receptor 7 (TLR 7) agonists” (Bioorg Med Chem Lett, 2018).

What was measured:
[1] = target: T1, Toll-like receptor 7 (Homo sapiens) (UniProt Q9NYK1); experiment: Agonist activity at TLR7 in human PBMC assessed as suppression of HCV replicon replication in human HuH7 luc/neo cells harboring RNA encoding bicistronic expression construct comprising wild type HCV type 1b NS3-NS5B regions exposed to conditioned media from compound treated PBMCs by luciferase reporter gene assay; assay type: cell-based
T1 sequence (whole entry): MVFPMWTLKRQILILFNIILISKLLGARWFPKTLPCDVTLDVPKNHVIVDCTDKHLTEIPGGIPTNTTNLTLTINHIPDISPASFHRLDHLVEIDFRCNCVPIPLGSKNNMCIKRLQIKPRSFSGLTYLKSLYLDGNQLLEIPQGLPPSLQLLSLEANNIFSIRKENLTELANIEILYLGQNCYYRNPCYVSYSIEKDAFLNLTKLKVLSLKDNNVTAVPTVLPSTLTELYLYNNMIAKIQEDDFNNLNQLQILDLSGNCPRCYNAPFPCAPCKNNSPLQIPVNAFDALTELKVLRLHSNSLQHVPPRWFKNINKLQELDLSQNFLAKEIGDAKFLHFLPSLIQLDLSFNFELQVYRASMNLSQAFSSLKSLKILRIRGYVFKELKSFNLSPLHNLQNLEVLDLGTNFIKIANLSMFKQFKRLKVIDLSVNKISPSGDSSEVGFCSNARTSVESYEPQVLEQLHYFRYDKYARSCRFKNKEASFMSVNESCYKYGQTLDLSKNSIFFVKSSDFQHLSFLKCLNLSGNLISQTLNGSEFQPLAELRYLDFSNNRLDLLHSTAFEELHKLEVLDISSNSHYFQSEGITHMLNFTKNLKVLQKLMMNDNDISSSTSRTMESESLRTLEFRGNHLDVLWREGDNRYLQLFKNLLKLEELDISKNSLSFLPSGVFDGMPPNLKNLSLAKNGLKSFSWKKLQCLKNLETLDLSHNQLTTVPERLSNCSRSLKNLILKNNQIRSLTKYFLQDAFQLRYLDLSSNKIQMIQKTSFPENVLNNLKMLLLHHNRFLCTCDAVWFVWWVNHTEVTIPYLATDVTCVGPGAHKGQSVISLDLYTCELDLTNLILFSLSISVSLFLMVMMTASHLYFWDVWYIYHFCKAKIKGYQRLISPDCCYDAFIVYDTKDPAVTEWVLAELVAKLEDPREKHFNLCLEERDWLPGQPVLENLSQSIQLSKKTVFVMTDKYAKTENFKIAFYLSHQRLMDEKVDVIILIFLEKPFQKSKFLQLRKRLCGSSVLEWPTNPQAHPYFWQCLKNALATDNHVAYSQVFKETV
Method in brief: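 PBMCs from buffy coats of at least two donors (Ficoll), in RPMI with 10% human AB serum, 2 x 10^5 cells/well, incubated overnight with compound. Supernatant transferred onto Huh7-luc/neo replicon cells plated the day before (2.2 x 10^3/well). Luciferase read after 24 h. EC50 is the concentration applied to PBMCs giving 50% luciferase reduction. Recombinant IFN-α2a standard.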

[2] = Cytotoxic activity against HEK293 cells assessed as reduction in cell viability incubated for 6 hrs; assay type: cell-based; settings: human
Method in brief: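 HEK293 cells transfected with the CMV-TLR7 construct alone, treated with a compound dilution series for 6 h at 37°C, 5% CO₂. Viability read by ATP luminescence. Reported as CC50.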

Toll-like receptor 8 = target: T2, Toll-like receptor 8 (Homo sapiens, UniProt Q9NR97); experiment: Agonist activity at human TLR8 expressed in HEK293 cells assessed as induction of receptor activation incubated for 6 hrs by NF-kappaB-luciferase reporter gene assay; assay type: cell-based; settings: hek293, 6 h
T2 sequence (Q9NR97 whole entry): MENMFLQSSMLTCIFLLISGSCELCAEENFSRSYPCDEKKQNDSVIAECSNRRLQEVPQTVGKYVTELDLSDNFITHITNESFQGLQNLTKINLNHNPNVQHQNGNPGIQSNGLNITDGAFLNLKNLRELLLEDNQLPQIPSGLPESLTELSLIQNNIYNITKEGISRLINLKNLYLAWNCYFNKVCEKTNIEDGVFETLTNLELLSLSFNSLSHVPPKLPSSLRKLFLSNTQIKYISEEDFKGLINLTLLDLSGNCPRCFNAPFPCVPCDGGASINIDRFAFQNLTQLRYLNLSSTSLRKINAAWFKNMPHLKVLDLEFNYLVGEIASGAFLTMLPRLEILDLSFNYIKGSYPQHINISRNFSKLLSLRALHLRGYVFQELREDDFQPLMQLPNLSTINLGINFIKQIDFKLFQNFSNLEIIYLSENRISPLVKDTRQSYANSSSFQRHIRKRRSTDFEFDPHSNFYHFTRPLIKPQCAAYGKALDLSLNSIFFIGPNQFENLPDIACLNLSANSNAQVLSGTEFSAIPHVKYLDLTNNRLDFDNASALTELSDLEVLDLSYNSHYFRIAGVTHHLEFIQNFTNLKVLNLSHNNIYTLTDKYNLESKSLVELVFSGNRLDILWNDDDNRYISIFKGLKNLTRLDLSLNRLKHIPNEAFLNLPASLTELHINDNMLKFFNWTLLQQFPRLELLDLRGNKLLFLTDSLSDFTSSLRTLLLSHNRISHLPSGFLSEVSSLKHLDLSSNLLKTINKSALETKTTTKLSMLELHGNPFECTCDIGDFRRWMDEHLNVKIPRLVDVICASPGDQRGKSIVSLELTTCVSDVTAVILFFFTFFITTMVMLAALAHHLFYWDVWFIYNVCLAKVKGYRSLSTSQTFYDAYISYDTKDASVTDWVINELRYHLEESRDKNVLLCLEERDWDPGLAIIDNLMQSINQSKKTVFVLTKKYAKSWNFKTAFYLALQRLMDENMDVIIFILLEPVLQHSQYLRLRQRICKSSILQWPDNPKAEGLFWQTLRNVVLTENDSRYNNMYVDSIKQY
Method in brief: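 HEK293 cells transiently transfected overnight at 37°C with CMV-TLR8 plasmid (wild type or dLRR2 mutant) plus NFκB-luc reporter, then exposed to compound for 6 h at 37°C, 5% CO₂. Luciferase read-out. Quadruplicate dose-response. LEC is the concentration giving an effect at least two-fold above the assay SD, averaged over two or more independent experiments.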

[3] = target: T1, Toll-like receptor 7 (Homo sapiens); experiment: Agonist activity at human TLR7 expressed in HEK293 cells assessed as induction of receptor activation incubated for 6 hrs by NF-kappaB-luciferase reporter gene assay; assay type: cell-based
Method in brief: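 HEK293 cells transiently transfected overnight with CMV-TLR7 (wild type or dLRR2 mutant) plus NFκB-luc plasmids. Seeded at 1.67 x 10^5 cells/mL onto compound in 4% DMSO (stock), 6 h at 37°C, 5% CO2, luciferase readout. Quadruplicate dose-response. LEC is the concentration giving an effect at least two-fold above assay SD. Values averaged over independent experiments where repeated.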

[4] = Metabolic stability in human liver microsomes assessed as drug metabolism after 15 mins at 1 uM; assay type: ADME, microsome; settings: read-out: Drug metabolism
Method in brief: (§1)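 Compound at 1µM incubated with liver microsomes of the stated species. Percent of compound metabolized after 15 min.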

[5] = Metabolic stability in mouse liver microsomes assessed as drug metabolism after 15 mins at 1 uM; assay type: ADME, microsome; settings: read-out: Drug metabolism; method in brief: as §1

Row | Compound | MEC [1] | CC50 at 6 h [2] | MEC (Toll-like receptor 8) | MEC [3] | metabolised at 0.25 h, 1 µM [4] | metabolised at 0.25 h, 1 µM [5]
1 | CCCCNc1nc(N)nc2c(F)cccc12 | 0.07 µM | > 18 µM | 0.3 µM | 0.2 µM |  | 
2 | CCCCNc1nc(N)nc2ccc(OC)cc12 | 2.44 µM | > 18 µM | 1.8 µM | 5.6 µM |  | 
3 | CCCNc1nc(N)nc2ccccc12 | 0.67 µM | > 25 µM | 0.93 µM | 1.07 µM |  | 
4 | CCCCNc1nc(N)nc2cccc(OCCOC)c12 | 0.12 µM | > 25 µM | 0.2 µM | 0.1 µM | 59% | 98%
5 | CCCCNc1nc(N)nc2cccc(C(=O)N(C)C(C)C)c12 | 1.92 µM | > 25 µM | > 25 µM | 5.62 µM |  | 
6 | CCCCNc1nc(N)nc2cc(F)c(F)cc12 | 0.26 µM | > 18 µM | 0.1 µM | 1.8 µM |  | 
7 | CCCCNc1nc(N)nc2cccc(CC3CCCC3)c12 | 0.09 µM | > 25 µM | > 25 µM | 0.12 µM |  | 
8 | CCCCNc1nc(N)nc2cc(C(N)=O)ccc12 | 0.15 µM | > 18 µM | 2 µM | 0.4 µM |  | 
9 | CCCCNc1nc(N)nc2ccc(C(C)=O)cc12 | 2.39 µM | > 18 µM | 1.9 µM | 6.1 µM |  | 
10 | CCCCNc1nc(N)nc2cc(C(=O)N(C)C)ccc12 | 0.06 µM | > 18 µM | 0.5 µM | 0.1 µM |  | 
11 | CCNc1nc(N)nc2ccccc12 | 2.27 µM | > 25 µM | 0.77 µM | 3.07 µM |  | 
12 | CCCCNc1nc(N)nc2ccc(C(C)O)cc12 (stereo not given) | 8.49 µM | > 18 µM | 5.8 µM | 12 µM |  | 
13 | CCCCNc1nc(N)nc2cc(OC)c(OC)cc12 | 2.05 µM | > 18 µM | 1.1 µM | 10 µM |  | 
14 | CCCCNc1nc(N)nc2cccc(C(=O)N[C@@H](C)c3cccc(OC)c3)c12 | 0.5 µM | > 25 µM | > 25 µM | 0.37 µM | 97% | 96%
15 | CCCCNc1nc(N)nc2cccc(Cl)c12 | 0.17 µM | > 25 µM |  | 1 µM | 99% | 88%
16 | CCCCNc1nc(N)nc2cccc(C)c12 | 0.32 µM | > 25 µM | 0.3 µM | 0.5 µM | 96% | 100%
17 | CCCCNc1nc(N)nc2ccc(CO)cc12 | 0.14 µM | > 18 µM | 0.2 µM | 0.9 µM |  | 

Row | Compound | MEC [1] | CC50 at 6 h [2] | MEC (Toll-like receptor 8) | MEC [3] | metabolised at 0.25 h, 1 µM [4] | metabolised at 0.25 h, 1 µM [5]
18 | CCCCNc1nc(N)nc2ccc(CCc3ccc(N(C)C)cc3)cc12 | 0.15 µM | > 18 µM | 0.5 µM | 0.2 µM |  | 
19 | CCCC(C)Nc1nc(N)nc2ccccc12 (stereo not given) | 0.1 µM | > 25 µM | 0.17 µM | 0.71 µM |  | 
20 | CC(C)CCNc1nc(N)nc2ccccc12 | 1.5 µM | > 25 µM | 2.11 µM | > 25 µM |  | 
21 | CCCCCNc1nc(N)nc2ccccc12 | 0.04 µM | > 25 µM | 0.1 µM | 0.06 µM |  | 
22 | CNc1nc(N)nc2ccccc12 | 8.88 µM | > 25 µM | 6.87 µM | 18.7 µM |  | 
23 | CCCCNc1nc(N)nc2cc(OC)ccc12 | 0.15 µM | > 18 µM | 0.3 µM | 0.9 µM |  | 
24 | COCCCNc1nc(N)nc2ccccc12 | 0.04 µM | > 25 µM | 0.01 µM | 0.46 µM |  | 
25 | CCCCNc1nc(N)nc2ccc(F)cc12 | 0.11 µM | > 18 µM | 0.1 µM | 0.3 µM |  | 
26 | CCCCNc1nc(N)nc2ccc(CCc3ccccn3)cc12 | 0.04 µM | > 18 µM | 0.3 µM | 0.1 µM |  | 
27 | CCCCNc1nc(N)nc2cccc(C(=O)N[C@@H](C)c3ccccc3OC)c12 | 0.14 µM | > 25 µM | > 25 µM | 0.28 µM | 99% | 99%
28 | CCCCNc1nc(N)nc2cccc(OC)c12 | 0.1 µM | > 25 µM | 0.1 µM | 0.4 µM | 98% | 100%
29 | CCCCNc1nc(N)nc2ccc(C#N)cc12 | 13.2 µM | > 18 µM | 7.1 µM | > 25 µM |  | 
30 | CCCCNc1nc(N)nc2cc(CO)ccc12 | 0.05 µM | > 18 µM | 0.1 µM | 0.1 µM |  | 
31 | CCCCNc1nc(N)ncc1OCC | 1.43 µM | > 25 µM | 1.1 µM | 4.7 µM |  | 
32 | CCCCNc1nc(N)nc2cc(CN(C)C)ccc12 | 0.04 µM | > 18 µM | 0.04 µM | 0.2 µM |  | 
33 | CCCCNc1nc(N)nc2cccc(CCc3ccccc3)c12 | 0.27 µM | > 25 µM | 0.47 µM | 0.13 µM | 24% | 97%
